The source of these data is ChEMBL document CHEMBL2163301, “Substrates for efficient fluorometric screening employing the NAD-dependent sirtuin 5 lysine deacylase (KDAC) enzyme” (J Med Chem, 2012).

Data set [1] deals with CC(=O)N[C@@H](CCCCNC(=O)CCC(=O)O)C(=O)Nc1ccc2c(C)cc(=O)oc2c1. As to the kind of experiment: (§1) Activity of human SIRT5 assessed as desuccinylation of compound after 1 hr by Michaelis-Menten plot analysis. The procedure, abridged:
(§2)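 Recombinant human SIRT5 with fluorogenic succinyllysine-AMC substrate and NAD in Tris-Cl buffer pH 8.0 containing BSA, with in situ AMC release by Lys-C or trypsin developer. Fluorescence (ex 360/em 460 nm) read every 30 s for at least 30 min at 25 °C to give initial rates over a substrate concentration series. Km and Vmax from Michaelis-Menten fit; kcat from AMC standard curve and supplier enzyme concentration.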

In data set [2] the test system is CC(=O)N[C@@H](CC(C)C)C(=O)NCC(=O)N[C@@H](CCCCNC(=O)CCC(=O)O)C(=O)Nc1ccc2c(C)cc(=O)oc2c1. The description is as §1. The procedure, abridged: as §2
The test system of data set [3] is CC(=O)N[C@@H](CCCCNC(=O)CCC(=O)O)C(=O)Nc1ccc2c(C)cc(=O)oc2c1. As to the kind of experiment: (§3) Ratio of Kcat to Km for human SIRT5 assessed as desuccinylation of compound after 1 hr by Michaelis-Menten plot analysis. The procedure, abridged:
as §2

The test system of data set [4] is CC(=O)N[C@@H](CC(C)C)C(=O)NCC(=O)N[C@@H](CCCCNC(=O)CCC(=O)O)C(=O)Nc1ccc2c(C)cc(=O)oc2c1. Described as §3. The procedure, abridged:
as §2

NAD-dependent protein deacylase sirtuin-5, mitochondrial (Homo sapiens), Q9NXA8, sequence (Q9NXA8 whole entry): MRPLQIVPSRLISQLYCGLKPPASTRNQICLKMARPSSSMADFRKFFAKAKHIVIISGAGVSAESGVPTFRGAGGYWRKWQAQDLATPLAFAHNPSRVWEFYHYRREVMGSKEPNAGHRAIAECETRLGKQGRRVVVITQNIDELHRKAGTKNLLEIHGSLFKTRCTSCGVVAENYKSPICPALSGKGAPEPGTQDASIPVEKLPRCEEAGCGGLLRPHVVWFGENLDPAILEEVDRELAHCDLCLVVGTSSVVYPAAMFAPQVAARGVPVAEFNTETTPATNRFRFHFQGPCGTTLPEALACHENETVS

For the substance “NAD-dependent protein deacylase sirtuin-5, mitochondrial (Homo sapiens), Q9NXA8”, in data set [1], the Km (in general, the substrate concentration at which the rate is half of its maximum) is 84 µM; the Vmax was determined as 5.6 ×10⁻⁴ µM/s; the kcat was found to be 9 ×10⁻³ /s. In data set [2], the Michaelis-Menten constant (Km) came out at 33 µM, the Vmax is 1.9 nM/s and the kcat is 3 ×10⁻² /s. In addition, the kcat/Km in data set [3] was found to be 1.1 ×10² /s/M. Further, the kcat/Km in data set [4] is 9.2 ×10² /s/M.
